Results as given in ChEMBL document CHEMBL4765441, “Design, synthesis and anti-cancer activity of pyrrole-imidazole polyamides through target-downregulation of c-kit gene expression” (Eur J Med Chem, 2020).
Where a name gives a salt, the structure may show the parent alone. Values belong to the compound of their own block, whether it stands above or below them. Activity calls are given as the source filed them. The rule behind the calls is not given here.

Legend:
dsDNA [1] = assay: Binding affinity to 5'-AGGGGAGGCGAGGAGGGGCGTGGCCGG-3'/3'-TCCCCTCCGCTCCTCCCCGCACCGGCC-5' dsDNA (unknown origin) at 0 to 32 uM by SYBR GOLD staining based EMSA; assay type: nucleic-acid assay; conditions: Homo sapiens; dose 0-32 µM
Procedure, shortened: (§1)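 Target 27-bp c-kit promoter duplex, annealed at 95 °C, then incubated overnight with or without compound in pH 7.4 buffer (10 mM Tris-HCl, 10 mM KCl, 0.1 mM EDTA). Mixtures run on 16% native polyacrylamide gel at 150 V for 3 h. Gels stained with SYBR Gold for 30 min and imaged on a gel documentation system.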

SGC-7901 [2] = assay: Induction of morphological changes in human SGC7901 cells assessed as appearance of round shaped cells at 7.5 uM incubated for 36 hrs by microscopic analysis; assay type: functional, cell-based
Procedure, shortened: (§2)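 Cells seeded at 2 × 10^5 per well and grown 24 h. Medium then replaced with compound-containing medium. After 36 h co-culture, morphology inspected by light microscopy.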

MKN-45 = assay: Antiproliferative activity against human MKN-45 cells assessed as reduction in cell viability incubated for 48 hrs by xCELLigence RTCA; assay type: functional, cell-based; conditions: MKN-45, 48 h
dsDNA [3] = assay: Binding affinity to 5'-AGGGGAGGCGAGGAGGGGCGTGGCCGG-3'/3'-TCCCCTCCGCTCCTCCCCGCACCGGCC-5' dsDNA (unknown origin) by SYBR GOLD staining based EMSA; assay type: nucleic-acid assay; conditions: Homo sapiens; procedure, shortened: as §1
SGC-7901 [4] = assay: Induction of apoptosis in human SGC7901 cells assessed as apoptotic rate at 20 uM incubated for 36 hrs by Annexin V-FITC/propidium iodide staining-based flow cytometric analysis; assay type: functional
SGC-7901 [5] = assay: Inhibition of cell migration in human SGC7901 cells at 1.5 uM incubated for 48 hrs by inverted fluorescence microscope based scratch wound healing assay; assay type: functional
Procedure, shortened: (§3)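 20 × 10^4 cells per well grown to 80% confluence. Wound scratched with a pipette tip, washed twice with PBS and photographed under an inverted fluorescence microscope. Cells then held in serum-free medium with compound for 48 h. Migration measured as distance moved from the wound edge; mean ± SD, n = 3.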

SGC-7901 [6] = assay: Induction of morphological changes in human SGC7901 cells assessed as cell detachment at 7.5 uM incubated for 36 hrs by microscopic analysis; assay type: functional, cell-based; procedure, shortened: as §2
dsDNA [7] = assay: Binding affinity to 5'-AGGGGAGGCGAGGAGGGGCGTGGCCGG-3'/3'-TCCCCTCCGCTCCTCCCCGCACCGGCC-5' dsDNA (unknown origin) at 1:8 DNA:compound ratio by SYBR GOLD staining based EMSA; assay type: nucleic-acid assay; conditions: Homo sapiens; procedure, shortened: as §1
A549 [8] = assay: Down regulation of c-kit gene expression in human A549 cells at 15 uM incubated for 36 hrs by Western blot analysis; assay type: functional, cell-based
Procedure, shortened: (§4)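 Cells exposed to compound for 36 h, then lysed in RIPA and protein measured by BCA. 30 units of total protein separated by 10% SDS-PAGE, transferred to PVDF and blocked with 5% BSA. Primary antibodies, with β-tubulin as reference, at 4 °C; secondary 2 h; ECL detection. Bands quantified by densitometry, mean ± SD, n = 3.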

A549 [9] = assay: Induction of apoptosis in human A549 cells assessed as apoptotic rate at 20 uM incubated for 36 hrs by Annexin V-FITC/propidium iodide staining-based flow cytometric analysis; assay type: functional
A549 [10] = assay: Induction of morphological changes in human A549 cells assessed as cell detachment at 15 uM incubated for 36 hrs by microscopic analysis; assay type: functional, cell-based; procedure, shortened: as §2
Bel-7402 = assay: Antiproliferative activity against human Bel-7402 cells assessed as reduction in cell viability incubated for 48 hrs by xCELLigence RTCA; assay type: functional, cell-based; conditions: Bel-7402, 48 h
SGC-7901 [11] = assay: Down regulation of c-kit gene expression in human SGC-7901 cells at 15 uM incubated for 36 hrs by Western blot analysis; assay type: functional, cell-based; procedure, shortened: as §4
SGC-7901 [12] = assay: Antiproliferative activity against human SGC7901 cells assessed as reduction in cell viability incubated for 48 hrs by xCELLigence RTCA; assay type: functional, cell-based; conditions: SGC-7901, 48 h
A549 [13] = assay: Inhibition of cell migration in human A549 cells at 1.5 uM incubated for 48 hrs by inverted fluorescence microscope based scratch wound healing assay; assay type: functional; procedure, shortened: as §3
A549 [14] = assay: Induction of morphological changes in human A549 cells assessed as membrane bulge at 15 uM incubated for 36 hrs by microscopic analysis; assay type: functional, cell-based; procedure, shortened: as §2
A549 [15] = assay: Antiproliferative activity against human A549 cells assessed as reduction in cell viability incubated for 48 hrs by xCELLigence RTCA; assay type: functional, cell-based; conditions: A549, 48 h
dsDNA [16] = assay: Binding affinity to 5'-AGGGGAGGCGAGGAGGGGCGTGGCCGG-3'/3'-TCCCCTCCGCTCCTCCCCGCACCGGCC-5' dsDNA (unknown origin) by circular dichroism spectroscopic analysis; assay type: nucleic-acid assay; conditions: Homo sapiens
Procedure, shortened: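 Target duplex annealed at 95 °C, held 24 h in pH 7.0 buffer (10 mM sodium cacodylate, 100 mM NaCl, 0.5% DMSO), then degassed. Compound titrated in at compound:DNA ratios 0.0–3.0, room temperature, 15 min equilibration per addition. CD read 225–400 nm in a 5 mm quartz cell at 100 nm/min, 5.0 nm bandwidth. Average of three parallel runs.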

SGC-7901 [17] = assay: Induction of morphological changes in human SGC7901 cells assessed as apoptotic body formation at 7.5 uM incubated for 36 hrs by microscopic analysis; assay type: functional, cell-based; procedure, shortened: as §2

Activity (dsDNA [1]): inactive
SMILES: CC(=O)Nc1cn(C)c(C(=O)Nc2cn(C)c(C(=O)NCCC(=O)Nc3cn(C)c(C(=O)Nc4cn(C)c(C(=O)NCC[C@@H](N)C(=O)Nc5cc(C(=O)Nc6cc(C(=O)NC[C@@H](O)CC(=O)Nc7cc(C(=O)Nc8cc(C(=O)NCCC(=O)NCCCN(C)C)n(C)c8)n(C)c7)n(C)c6)n(C)c5)n4)n3)n2)n1

IC50 (MKN-45): 19.9 µM | Activity (dsDNA [3]): Dose-dependent effect | Activity (dsDNA [7]): Active | IC50 (Bel-7402): 14.9 µM | IC50 (SGC-7901 [12]): 6.05 µM | IC50 (A549 [15]): 7.93 µM | Activity (dsDNA [16]): Active
SMILES: CC(=O)Nc1cn(C)c(C(=O)Nc2cn(C)c(C(=O)Nc3cc(C(=O)Nc4cn(C)c(C(=O)NCCC(=O)Nc5cn(C)c(C(=O)Nc6cn(C)c(C(=O)NCC[C@@H](NC(=O)c7nc(NC(=O)c8nc(NC(=O)c9nccn9C)cn8C)cn7C)C(=O)Nc7cc(C(=O)Nc8cc(C(=O)NC[C@@H](O)CC(=O)Nc9cc(C(=O)Nc%10cn(C)c(C(=O)Nc%11cc(C(=O)Nc%12cc(C(=O)NCCC(=O)NCCCN(C)C)n(C)c%12)n(C)c%11)n%10)n(C)c9)n(C)c8)n(C)c7)n6)n5)n4)n(C)c3)n2)n1.Cl.Cl
Activity (SGC-7901 [2]): Active | Activity (SGC-7901 [4]): 53.3% | inhibition at 1.5 µM (SGC-7901 [5]): 80.8% | Activity (SGC-7901 [6]): Active | Activity (A549 [8]): Active | Activity (A549 [9]): 47.9% | Activity (A549 [10]): Active | Activity (SGC-7901 [11]): Active | inhibition at 1.5 µM (A549 [13]): 73.5% | Activity (A549 [14]): Active | Activity (SGC-7901 [17]): Active

SMILES: Cc1ccc(NC(=O)c2ccc(CN3CCN(C)CC3)cc2)cc1Nc1nccc(-c2cccnc2)n1 [IMATINIB MESYLATE]
IC50 (MKN-45): 12.2 µM | IC50 (Bel-7402): 55.5 µM | IC50 (SGC-7901 [12]): 0.208 µM | IC50 (A549 [15]): 1.87 µM

Activity (dsDNA [1]): inactive
SMILES: CC(=O)Nc1cn(C)c(C(=O)Nc2cn(C)c(C(=O)Nc3cn(C)c(C(=O)NCCC(=O)Nc4cn(C)c(C(=O)Nc5cn(C)c(C(=O)NCC[C@@H](N)C(=O)Nc6cc(C(=O)Nc7cc(C(=O)NC[C@@H](O)CC(=O)Nc8cc(C(=O)Nc9cc(C(=O)Nc%10cc(C(=O)NCCC(=O)NCCCN(C)C)n(C)c%10)n(C)c9)n(C)c8)n(C)c7)n(C)c6)n5)n4)n3)n2)n1

Activity (dsDNA [1]): inactive
SMILES: CC(=O)Nc1cn(C)c(C(=O)Nc2cn(C)c(C(=O)NC[C@@H](O)CC(=O)Nc3cn(C)c(C(=O)Nc4cn(C)c(C(=O)NCC[C@@H](N)C(=O)Nc5cc(C(=O)Nc6cc(C(=O)NCCC(=O)Nc7cc(C(=O)Nc8cc(C(=O)NCCC(=O)NCCCN(C)C)n(C)c8)n(C)c7)n(C)c6)n(C)c5)n4)n3)n2)n1
